The conditions of series [1]: ref Naguib et al., 2016; cited from earlier work.
In another series the test system is B16-F10 tumor. Briefly: Antitumor activity in mice with pre-established B16-F10 tumors. The conditions noted are these: B16-F10 s.c. tumors, i.v. 50 mg/kg DHA-dFdC on days 7, 10, 13, 16. It is filed as in vivo.
In another series the test system is M-Wnt cells. The series is described as follows: In vitro cytotoxicity, MTT assay. It is filed as cell-based, murine. The following applies: 24 h of incubation. In outline:
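M-Wnt cells were grown in RPMI 1640 plus 1% Glutamax and seeded at 1,000 cells/well. After overnight attachment at 37°C, 5% CO2, they were treated for 24 h with graded concentrations of free compound (DMSO stock diluted in medium) or SLN formulation (dispersed in medium). Drug-free SLN, DMSO and medium controls were included. Survival was read by MTT.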
(In general: Formazan colour is commonly taken as a measure of viable cells.)

A further series has as its system B16-F10 tumors. The series is described as follows: Histology. In kind it is in vivo, C57BL/6 mice. The conditions noted are these: tumors collected day 17; i.v. 50 mg/kg DHA-dFdC x 4. The gist of the method:
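Female C57BL/6 mice (18–20 g, 6–8 weeks) received 5 × 10^5 B16-F10 cells s.c. in the right flank on day 0. They were randomized on day 7 and dosed i.v. every 3 days ×4 at 50 mg/kg. Free compound was given in Tween 80/ethanol/5% mannitol vehicle; SLNs were dispersed in 5% mannitol. Tumors were harvested day 17, formalin-fixed, embedded and H&E stained.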

The next series concerns B16-F10 cells. The series is described as follows: In vitro cytotoxicity, MTT assay. In kind it is cell-based, murine. The conditions noted are these: 48 h of incubation. In outline:
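B16-F10 cells were grown in DMEM and seeded at 4,000 cells/well. After overnight attachment at 37°C, 5% CO2, they were exposed for 48 h to graded concentrations of free compound (DMSO stock diluted in medium) or SLN formulation (dispersed in medium). Drug-free SLNs, DMSO and medium served as controls. Survival was read by MTT.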

For series [2] the following is noted: Tween 80-ethanol-water solution, room temperature; ref Naguib et al., 2016; cited from earlier work.
The conditions of series [3]: 20°C; ref Kim and Hsieh, 2001; Wu and Hopkins, 1999; cited from earlier work.

In general, IC50 refers to the concentration that inhibits the measured activity by half. Read a low IC50 as greater potency in that assay. Regarding `CC/C=C\C/C=C\C/C=C\C/C=C\C/C=C\C/C=C\CCC(=O)Nc1ccn([C@@H]2O[C@H](CO)[C@@H](O)C2(F)F)c(=O)n1` [DHA-dFdC, 4-(N)-docosahexaenoyl 2′, 2′-difluorodeoxycytidine], in series [1], the “Intrinsic solubility in water” value is listed as ~ 25 μg/mL. The compound also displayed a Tumor growth delay in the series with B16-F10 tumor of 4 days. Also, the IC50 was 2150 nM in the series with M-Wnt cells and 1810 nM in the series with B16-F10 cells. In addition, in the series with B16-F10 tumors, the “Tumor histology (H&E)” value was “vascular collapse and necrotic areas”. Besides, the “Half-life of DHA-dFdC in solution” value in series [2] was ~ 14 h.

Take Tween 20: the Critical micelle concentration in series [3] is ~ 1 % (w/v).

The values are drawn from article PMC6824728 (International journal of pharmaceutics, 2019).
